Legend:
[1] = Metabolic stability in mouse liver microsomes assessed as parent compound remaining at 0.2 uM preincubated for 5 mins followed by NADPH addition measured up to 60 mins by UPLC-MS/MS analysis; type: ADME, microsome; conditions: read-out: Stability
How it was run: (§1)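 Pooled mouse, rat or human liver microsomes 0.2 mg/mL with 1 mM NADPH, 5 mM MgCl2, 100 mM potassium phosphate pH 7.4 and 0.2 µM compound; 5-min preincubation at 37 °C, NADPH start, sampled at 5, 15, 30, 60 min; ice-cold acetonitrile stop; UPLC-MS/MS; percent parent remaining at 60 min.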

[2] = Metabolic stability in rat liver microsomes assessed as parent compound remaining at 0.2 uM preincubated for 5 mins followed by NADPH addition measured up to 60 mins by UPLC-MS/MS analysis; type: ADME, microsome; conditions: read-out: Stability; how it was run: as §1
[3] = Tmax in mouse at 10 mg/kg, ig administered as single dose by UPLC-MS/MS analysis; type: ADME, organism-based; conditions: in vivo, po
How it was run: (§2)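 Adult male mice (12 h light-dark, 22 °C, 55% humidity) fasted 12 h with free water, then given a single 10 mg/kg intragastric dose; plasma concentrations by UPLC-MS/MS; PK parameters calculated by software.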

[4] = AUC (0 to t) in mouse at 10 mg/kg, ig administered as single dose by UPLC-MS/MS analysis; type: ADME, organism-based; conditions: in vivo, po; how it was run: as §2
[5] = Cmax in beagle dog at 2 mg/kg, po administered as single dose by UPLC-MS/MS analysis; type: ADME, organism-based, Canis lupus familiaris; parameters: dose 2 mg/kg, route oral; conditions: in vivo
[6] = Half life in beagle dog at 2 mg/kg, po administered as single dose by UPLC-MS/MS analysis; type: ADME, organism-based, Canis lupus familiaris; conditions: in vivo
[7] = Protein binding in mouse plasma at 10 uM after 6 hrs by UPLC-MS/MS based equilibrium dialysis method; type: ADME, cell-free; conditions: read-out: PPB (converted)
How it was run: (§3)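 Equilibrium dialysis: plasma (pH 7.4) preincubated 15 min at 37 °C, spiked with compound at 1 or 10 µM (0.5% DMSO final); dialysed against 100 mM phosphate buffer pH 7.4, 6 h at 37 °C, 100 rpm; donor and receiver samples analysed by UPLC-MS/MS.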

[8] = Protein binding in dog plasma at 10 uM after 6 hrs by UPLC-MS/MS based equilibrium dialysis method; type: ADME, cell-free, Canis lupus familiaris; conditions: read-out: PPB (converted); how it was run: as §3
[9] = Ratio of drug uptake in Sprague-Dawley rat liver to plasma at 10 mg/kg, ig administered as single dose measured after 2 hrs by UPLC-MS/MS analysis; type: ADME, organism-based; conditions: po
[10] = target: Cytochrome P450 3A4 (Homo sapiens, UniProt P08684); assay: Inhibition of CYP3A4 in human liver microsomes at 1 to 10 uM using nifedipine as substrate preincubated for 5 mins followed by NADPH addition measured after 30 mins by UPLC-MS/MS analysis relative to control; type: ADME; conditions: 0.5 h
[11] = target: Cytochrome P450 2C9 (Homo sapiens, UniProt P11712); assay: Inhibition of CYP2C9 in human liver microsomes at 1 to 10 uM using tolbutamide as substrate preincubated for 5 mins followed by NADPH addition measured after 30 mins by UPLC-MS/MS analysis relative to control; type: ADME; conditions: 0.5 h
[12] = target: T1, Cytochrome P450 2B6 (Homo sapiens, UniProt P20813); assay: Inhibition of CYP2B6 in human liver microsomes at 1 to 10 uM using bupropion hydrochloride as substrate preincubated for 5 mins followed by NADPH addition measured after 30 mins by UPLC-MS/MS analysis relative to control; type: ADME; conditions: 0.5 h
T1 sequence (P20813 whole entry): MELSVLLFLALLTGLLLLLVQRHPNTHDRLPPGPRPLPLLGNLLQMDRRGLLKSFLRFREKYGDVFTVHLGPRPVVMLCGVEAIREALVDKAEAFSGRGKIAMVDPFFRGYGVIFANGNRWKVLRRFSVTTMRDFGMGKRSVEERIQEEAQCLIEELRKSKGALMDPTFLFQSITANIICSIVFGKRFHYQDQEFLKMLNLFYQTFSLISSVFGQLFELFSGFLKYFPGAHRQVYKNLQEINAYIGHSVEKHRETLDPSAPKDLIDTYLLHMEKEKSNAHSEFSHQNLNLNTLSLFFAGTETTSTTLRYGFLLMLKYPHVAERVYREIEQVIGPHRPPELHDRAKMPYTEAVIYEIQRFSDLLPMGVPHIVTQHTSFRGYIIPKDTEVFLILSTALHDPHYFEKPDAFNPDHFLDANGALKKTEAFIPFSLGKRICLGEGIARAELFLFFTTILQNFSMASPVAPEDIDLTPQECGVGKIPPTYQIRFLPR

[13] = target: T2, Cytochrome P450 2A6 (Homo sapiens, UniProt P11509); assay: Inhibition of CYP2A6 in human liver microsomes at 1 to 10 uM using coumarin as substrate preincubated for 5 mins followed by NADPH addition measured after 30 mins by UPLC-MS/MS analysis relative to control; type: ADME; conditions: 0.5 h
T2 sequence (P11509 whole entry): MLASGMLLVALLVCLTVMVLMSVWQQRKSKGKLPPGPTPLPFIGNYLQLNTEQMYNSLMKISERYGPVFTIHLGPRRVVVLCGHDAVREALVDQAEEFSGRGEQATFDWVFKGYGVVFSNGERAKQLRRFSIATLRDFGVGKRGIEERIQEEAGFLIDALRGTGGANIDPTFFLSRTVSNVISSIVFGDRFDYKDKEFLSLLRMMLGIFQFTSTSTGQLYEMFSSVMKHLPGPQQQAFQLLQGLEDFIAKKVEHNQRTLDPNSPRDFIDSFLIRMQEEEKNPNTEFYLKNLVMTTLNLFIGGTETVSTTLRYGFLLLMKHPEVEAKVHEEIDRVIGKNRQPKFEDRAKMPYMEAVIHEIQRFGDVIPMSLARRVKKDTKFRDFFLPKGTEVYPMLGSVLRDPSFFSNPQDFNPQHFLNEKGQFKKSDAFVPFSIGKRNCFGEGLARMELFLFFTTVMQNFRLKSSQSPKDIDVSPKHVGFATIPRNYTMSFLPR

[14] = target: hERG (KCNH2) (Homo sapiens, UniProt Q12809); assay: Inhibition of human ERG assessed as reduction in peak tail current at 10 uM at holding potential of -80 mV by patch clamp method relative to control
How it was run: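 Whole-cell patch clamp, room temperature; hold -80 mV, 2 s +50 mV depolarization then 3 s -50 mV repolarization every 30 s; peak tail current referenced to initial 50 ms step to -50 mV; 3 min vehicle stabilization, then test solution until stable (<5% over ~5 sweeps) or 6 min max; mean ± SD, n = 3.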

[15] = system: Mus musculus; assay: Toxicity in ICR mouse assessed as hemoglobin concentration at 150 mg/kg, po administered via gavage once daily for 14 days (reference value: 157.4 +/- 15.5 g/L); type: organism-based; conditions: in vivo, 336 h
How it was run: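 Haematology on abdominal aortic blood taken at necropsy under ether anaesthesia after 14 daily gavage doses (20 ml/kg) in ICR mice, 5 per sex per group, vehicle control. Parameters: WBC, RBC, haemoglobin, platelets, reticulocyte ratio and differential leukocyte counts; mean ± SD, n = 10.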

[16] = system: Mus musculus; assay: Toxicity in ICR mouse assessed as spleen weight at 150 mg/kg, po administered via gavage once daily for 14 days (reference value: 0.355 +/- 0.1 g); type: organism-based; conditions: in vivo, 336 h
[17] = system: Mus musculus; assay: Toxicity in ICR mouse assessed as testis weight at 150 mg/kg, po administered via gavage once daily for 14 days (reference value: 0.881 +/- 0.037 g); type: organism-based; conditions: in vivo, 336 h

Sequence of hERG (KCNH2) (Q12809 whole entry): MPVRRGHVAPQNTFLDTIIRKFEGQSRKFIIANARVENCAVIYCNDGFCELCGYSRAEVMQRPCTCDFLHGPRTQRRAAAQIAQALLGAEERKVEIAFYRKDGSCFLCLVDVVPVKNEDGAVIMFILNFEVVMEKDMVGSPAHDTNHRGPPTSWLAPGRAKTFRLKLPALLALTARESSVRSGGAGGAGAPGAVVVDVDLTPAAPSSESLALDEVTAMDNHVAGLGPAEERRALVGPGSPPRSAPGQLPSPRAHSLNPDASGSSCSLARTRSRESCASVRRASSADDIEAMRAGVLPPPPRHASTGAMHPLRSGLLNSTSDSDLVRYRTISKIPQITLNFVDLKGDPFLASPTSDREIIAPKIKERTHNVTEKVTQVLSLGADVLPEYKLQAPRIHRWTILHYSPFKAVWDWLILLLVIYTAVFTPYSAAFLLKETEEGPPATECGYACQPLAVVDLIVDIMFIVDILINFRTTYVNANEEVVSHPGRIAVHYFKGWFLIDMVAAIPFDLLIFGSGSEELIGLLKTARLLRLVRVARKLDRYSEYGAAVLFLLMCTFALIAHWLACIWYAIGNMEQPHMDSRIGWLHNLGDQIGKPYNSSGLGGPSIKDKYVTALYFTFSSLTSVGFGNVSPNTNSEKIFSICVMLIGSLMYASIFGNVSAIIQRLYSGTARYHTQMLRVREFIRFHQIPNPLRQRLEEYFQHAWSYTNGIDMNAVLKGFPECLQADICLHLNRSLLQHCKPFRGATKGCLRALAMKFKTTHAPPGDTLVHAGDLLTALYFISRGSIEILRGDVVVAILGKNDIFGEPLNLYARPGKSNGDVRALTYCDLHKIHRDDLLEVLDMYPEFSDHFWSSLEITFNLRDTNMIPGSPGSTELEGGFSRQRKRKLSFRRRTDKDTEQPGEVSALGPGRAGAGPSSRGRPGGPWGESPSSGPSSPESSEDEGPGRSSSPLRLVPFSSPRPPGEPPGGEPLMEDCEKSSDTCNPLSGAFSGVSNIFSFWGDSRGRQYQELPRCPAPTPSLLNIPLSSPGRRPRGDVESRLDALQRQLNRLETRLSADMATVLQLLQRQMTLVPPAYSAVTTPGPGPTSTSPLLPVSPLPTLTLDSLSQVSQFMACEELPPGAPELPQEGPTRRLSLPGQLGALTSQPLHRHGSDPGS
Sequence of Cytochrome P450 3A4 (P08684 whole entry): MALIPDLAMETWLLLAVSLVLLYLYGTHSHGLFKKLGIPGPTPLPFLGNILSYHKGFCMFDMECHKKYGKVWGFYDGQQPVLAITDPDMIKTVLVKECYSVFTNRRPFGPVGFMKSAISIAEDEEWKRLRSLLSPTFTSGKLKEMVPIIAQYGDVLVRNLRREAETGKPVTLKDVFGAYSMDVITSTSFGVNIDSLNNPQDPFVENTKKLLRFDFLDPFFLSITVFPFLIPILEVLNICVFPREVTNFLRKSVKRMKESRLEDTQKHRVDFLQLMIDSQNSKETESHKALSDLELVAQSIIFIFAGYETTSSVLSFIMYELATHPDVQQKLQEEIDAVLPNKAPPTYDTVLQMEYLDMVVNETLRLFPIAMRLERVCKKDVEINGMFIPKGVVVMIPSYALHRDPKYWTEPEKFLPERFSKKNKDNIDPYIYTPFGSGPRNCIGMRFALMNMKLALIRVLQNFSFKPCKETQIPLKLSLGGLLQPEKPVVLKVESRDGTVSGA
Sequence of Cytochrome P450 2C9 (P11712 whole entry): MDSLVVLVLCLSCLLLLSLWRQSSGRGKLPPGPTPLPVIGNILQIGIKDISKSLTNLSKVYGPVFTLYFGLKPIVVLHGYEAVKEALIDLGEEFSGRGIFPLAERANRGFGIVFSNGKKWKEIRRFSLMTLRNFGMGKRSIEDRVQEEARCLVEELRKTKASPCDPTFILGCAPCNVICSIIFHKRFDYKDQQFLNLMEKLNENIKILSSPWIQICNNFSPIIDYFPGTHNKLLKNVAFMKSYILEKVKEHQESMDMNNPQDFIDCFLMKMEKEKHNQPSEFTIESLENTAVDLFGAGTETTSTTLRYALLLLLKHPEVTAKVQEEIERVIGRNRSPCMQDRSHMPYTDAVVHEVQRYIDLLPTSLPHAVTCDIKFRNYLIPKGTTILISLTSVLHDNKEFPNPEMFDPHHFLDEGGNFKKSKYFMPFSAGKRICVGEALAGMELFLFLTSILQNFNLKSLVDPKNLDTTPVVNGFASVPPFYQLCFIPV

| SMILES | remaining at 1 h, 0.2 µM [1] [%] | remaining at 1 h, 0.2 µM [2] [%] | Tmax [3] [h] | AUC(0-t) [4] [ng·h/mL] | Cmax [5] [ng/mL] | half-life [6] [h] | fraction unbound at 6 h, 10 µM [7] | fraction unbound at 6 h, 10 µM [8] | Kp at 2 h [9] | inhibition (INH) [10] | inhibition (INH) [11] | inhibition (INH) [12] | inhibition (INH) [13] | inhibition at 10 µM [14] [%] | Activity [15] [g/L] | Activity [16] [g] | Activity [17] [g] |
| --- | --- | --- | --- | --- | --- | --- | --- | --- | --- | --- | --- | --- | --- | --- | --- | --- | --- |
| CC[Si](CC)(CC)c1ccc(N2[C@H](c3ccc(NC(=O)[C@@H]4CCCN4C(=O)[C@@H](NC(=O)OC)C(C)C)cc3)CC[C@H]2c2ccc(NC(=O)[C@@H]3CCCN3C(=O)[C@@H](NC(=O)OC)C(C)C)cc2)cc1 | 92.7 | 98 | 3 | 3040 | 29.2 | 12.7 | 0.00011 | 6e-05 | 28.1 | Not Active | Not Active | Not Active | Not Active | 8.7 | 154.6 | 0.345 | 0.789 |
| COC(=O)N[C@H](C(=O)N1CCC[C@H]1C(=O)Nc1ccc([C@@H]2CC[C@@H](c3ccc(NC(=O)[C@@H]4CCCN4C(=O)[C@@H](NC(=O)OC)C(C)C)cc3)N2c2ccc(C(C)(C)C)cc2)cc1)C(C)C [OMBITASVIR] | 88.7 | 101 | 3 | 6480 | 15.7 | 11.1 | 1e-05 | 1e-05 | 24.6 | Not Active | Not Active | Not Active | Not Active | 1.8 | – | – | – |

Reference: ChEMBL document CHEMBL4196017, “Design, synthesis and identification of silicon-containing HCV NS5A inhibitors with pan-genotype activity” (Eur J Med Chem, 2018)
